Laboratory results as given in ChEMBL document CHEMBL1131259, “Synthesis and evaluation of diphenyl phosphonate esters as inhibitors of the trypsin-like granzymes A and K and mast cell tryptase” (J Med Chem, 1998).
Active and inactive are the calls of the source. The rule behind the calls is not given here.

Key:
[1] = molecular target: T1, Granzyme K (Rattus norvegicus) (UniProt P49864); assay: Inhibition of rat granzyme K
T1 sequence (whole entry): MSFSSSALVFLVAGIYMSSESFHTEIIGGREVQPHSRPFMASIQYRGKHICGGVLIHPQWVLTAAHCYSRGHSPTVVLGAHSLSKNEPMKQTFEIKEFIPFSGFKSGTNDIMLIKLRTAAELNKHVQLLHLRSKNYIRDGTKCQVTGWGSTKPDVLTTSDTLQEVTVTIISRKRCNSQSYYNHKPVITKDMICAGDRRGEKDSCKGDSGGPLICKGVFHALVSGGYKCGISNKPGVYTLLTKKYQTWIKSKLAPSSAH
In short: (§1)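 Native rat granzyme K, purified by size-exclusion in 1 M NaCl then MonoS cation exchange. Incubated with inhibitor (1.0–450 μM) at 25 °C in 0.1 M Hepes, 0.01 M CaCl2, pH 7.5 (7.1% DMSO). Timed aliquots were read for residual activity on Cbz-Arg-SBzl with DTNB at 405 nm. k_obs came from ln vt/vo vs time, one or two per inhibitor. For no-inhibition lines, none was seen after 25 min.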

[2] = molecular target: T2, Serine protease 1 (Bos taurus) (UniProt P00760); assay: Inhibition of bovine trypsin
T2 sequence (whole entry): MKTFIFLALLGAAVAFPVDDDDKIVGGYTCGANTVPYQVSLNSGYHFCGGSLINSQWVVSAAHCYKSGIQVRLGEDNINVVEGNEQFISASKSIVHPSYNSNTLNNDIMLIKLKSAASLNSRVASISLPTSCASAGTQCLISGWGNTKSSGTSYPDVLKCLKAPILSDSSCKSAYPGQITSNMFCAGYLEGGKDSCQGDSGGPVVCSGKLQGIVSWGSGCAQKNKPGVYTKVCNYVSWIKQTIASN
In short: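 Irreversible inhibition assayed by incubation at 25 °C in 0.1 M Hepes, 0.01 M CaCl2, pH 7.5 (2% DMSO), inhibitor 1.0–450 μM. Timed aliquots were read for residual activity on Cbz-Arg-SBzl with DTNB at 410 nm. Pseudo-first-order k_obs came from ln vt/vo vs time, using 5–10 points over 2–3 half-lives, three k_obs per inhibitor. DMSO-only controls were run. For no-inhibition lines, none was seen after 25 min.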

[3] = molecular target: T3, Tryptase (Homo sapiens) (UniProt Q9BZJ3+Q15661+Q9NRR2); assay: Inhibition of mast cell tryptase; format: protein assay
In short: (§2)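 Human lung mast cell tryptase, high-molecular-weight form, heparin-free, active sites titrated with MUGB. Incubated with inhibitor at 25 °C in 0.1 M Hepes, 10% glycerol, 10 mM heparin, pH 7.5 (7.1% DMSO). […] DMSO controls were run.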

[4] = molecular target: T4, Granzyme A (Homo sapiens) (UniProt P12544); assay: Inhibition of human granzyme A
T4 sequence (whole entry): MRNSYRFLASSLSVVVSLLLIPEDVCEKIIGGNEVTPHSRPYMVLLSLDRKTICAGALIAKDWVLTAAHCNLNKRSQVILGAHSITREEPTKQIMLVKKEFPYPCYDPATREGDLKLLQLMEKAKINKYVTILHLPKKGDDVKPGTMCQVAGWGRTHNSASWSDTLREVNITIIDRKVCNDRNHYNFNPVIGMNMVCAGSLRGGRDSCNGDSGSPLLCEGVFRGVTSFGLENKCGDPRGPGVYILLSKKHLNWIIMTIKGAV
In short: (§3)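 Recombinant human and rat granzyme A, incubated with inhibitor (1.0–450 μM) at 25 °C in 0.1 M Hepes, 0.01 M CaCl2, pH 7.5 (7.6% DMSO). Timed aliquots were read for residual activity on Cbz-Arg-SBzl with DTNB at 405 nm. k_obs came from ln vt/vo vs time over 5–10 points and 2–3 half-lives, two k_obs per inhibitor. DMSO controls were run.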

[5] = molecular target: T1, Granzyme K (Rattus norvegicus); assay: Compound was evaluated to inhibit rat granzyme K; No inhibition; in short: as §1
[6] = molecular target: T5, Granzyme A (Rattus norvegicus) (UniProt Q8CJF4); assay: Inhibition of rat granzyme A.; in short: as §3
T5 sequence (whole entry): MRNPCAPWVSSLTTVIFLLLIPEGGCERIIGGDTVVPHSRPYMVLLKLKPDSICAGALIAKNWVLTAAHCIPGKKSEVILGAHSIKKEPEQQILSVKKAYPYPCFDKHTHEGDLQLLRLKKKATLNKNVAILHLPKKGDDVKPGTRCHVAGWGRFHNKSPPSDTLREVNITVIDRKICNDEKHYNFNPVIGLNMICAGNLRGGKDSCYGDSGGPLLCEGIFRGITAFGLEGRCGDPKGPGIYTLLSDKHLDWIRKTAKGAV

[7] = molecular target: T3, Tryptase (Homo sapiens); assay: Compound was evaluated to inhibit mast cell tryptase; No inhibition; format: protein assay; in short: as §2

Row | Compound | kobs/[I] (second-order inactivation rate constant) [1] [M⁻¹ s⁻¹] | K obs / 1 [2] [M⁻¹ s⁻¹] | kobs/[I] (second-order inhibition rate constant) [3] [M⁻¹ s⁻¹] | kobs/[I] (second-order inactivation rate constant) [4] [M⁻¹ s⁻¹] | K obs / 1 [5] | K obs / 1 [6] [M⁻¹ s⁻¹] | K obs / 1 [7]
1 | CC(C)(C)OC(=O)N[C@H](Cc1ccccc1)C(=O)N1CCC[C@H]1C(=O)NC(c1ccc(C(N)N)cc1)P(=O)(Oc1ccccc1)Oc1ccccc1 (stereo partly specified) | 56 | 130 | 0.4 | 170 | – | – | –
2 | C[C@H](NC(=O)[C@@H](CCCCNC(=O)OC(C)(C)C)NC(=O)OCc1ccccc1)C(=O)NC(c1ccc(C(N)N)cc1)P(=O)(Oc1ccccc1)Oc1ccccc1 (stereo partly specified) | – | 3100 | 8.5 | 110 | inactive | – | –
3 | N=C(N)c1ccc(C(NC(=O)[C@@H]2CCCN2C(=O)CCc2ccccc2)P(=O)(Oc2ccccc2)Oc2ccccc2)cc1 (stereo partly specified) | 50 | 1520 | 0.4 | 1510 | – | – | –
4 | C[C@H](NC(=O)[C@@H](C)NC(=O)OCc1ccccc1)C(=O)NC(c1ccc(C(=N)N)cc1)P(=O)(Oc1ccccc1)Oc1ccccc1 (stereo partly specified) | 5 | 3620 | 2 | 820 | – | 480 | –
5 | N=C(N)c1ccc(C(NC(=O)[C@@H]2CCCN2C(=O)CC(c2ccccc2)c2ccccc2)P(=O)(Oc2ccccc2)Oc2ccccc2)cc1 (stereo partly specified) | 1830 | 2660 | – | 250 | – | – | inactive
6 | C[C@@H](O)[C@H](NC(=O)OCc1ccccc1)C(=O)NC(c1ccc(C(=N)N)cc1)P(=O)(Oc1ccccc1)Oc1ccccc1 (stereo partly specified) | 3 | 97 | – | 2220 | – | – | inactive
7 | C[C@H](NC(=O)[C@H]1CCCN1C(=O)OCc1ccccc1)C(=O)NC(c1ccc(C(=N)N)cc1)P(=O)(Oc1ccccc1)Oc1ccccc1 (stereo partly specified) | 5 | 240 | 1 | 380 | – | – | –
8 | C[C@H](NC(=O)[C@@H](CC(=O)O)NC(=O)OCc1ccccc1)C(=O)NC(c1ccc(C(=N)N)cc1)P(=O)(Oc1ccccc1)Oc1ccccc1 (stereo partly specified) | 6 | 2550 | 0.7 | 240 | – | – | –
9 | C[C@H](NC(=O)[C@@H](C)NC(=O)CCC(=O)O)C(=O)NC(c1ccc(C(=N)N)cc1)P(=O)(Oc1ccccc1)Oc1ccccc1 (stereo partly specified) | 0.3 | 640 | 0.7 | 260 | – | – | –
10 | N=C(N)c1ccc(C(NC(=O)[C@H](CCCCN)NC(=O)OCc2ccccc2)P(=O)(Oc2ccccc2)Oc2ccccc2)cc1 (stereo partly specified) | 1 | 30 | – | 30 | – | 15 | inactive
11 | N=C(N)c1ccc(C(NC(=O)[C@@H]2CCCN2C(=O)c2ccccc2Oc2ccccc2)P(=O)(Oc2ccccc2)Oc2ccccc2)cc1 (stereo partly specified) | 60 | 7760 | 0.9 | 610 | – | – | –
12 | NC(N)c1ccc(C(NC(=O)c2cccc(Oc3ccccc3)c2)P(=O)(Oc2ccccc2)Oc2ccccc2)cc1 (stereo unspecified) | 1 | 50 | – | 340 | – | 470 | inactive
13 | N=C(N)c1ccc(C(NC(=O)/C=C/c2ccco2)P(=O)(Oc2ccccc2)Oc2ccccc2)cc1 (stereo unspecified) | 32 | 360 | – | 1740 | – | 1740 | inactive
